Series [1] deals with Heart. As to the kind of experiment: Cardiotoxicity in Langendorff-perfused Sprague-Dawley rat heart assessed as heart rate at 0.1 uM by ECG analysis (reference value: 252.78 +/- 9.28 bpm). The series is classed as toxicity, tissue-based.
In series [2] the target is T1, Fatty-acid amide hydrolase 1 (Homo sapiens, UniProt O00519).
T1 sequence (O00519 whole entry): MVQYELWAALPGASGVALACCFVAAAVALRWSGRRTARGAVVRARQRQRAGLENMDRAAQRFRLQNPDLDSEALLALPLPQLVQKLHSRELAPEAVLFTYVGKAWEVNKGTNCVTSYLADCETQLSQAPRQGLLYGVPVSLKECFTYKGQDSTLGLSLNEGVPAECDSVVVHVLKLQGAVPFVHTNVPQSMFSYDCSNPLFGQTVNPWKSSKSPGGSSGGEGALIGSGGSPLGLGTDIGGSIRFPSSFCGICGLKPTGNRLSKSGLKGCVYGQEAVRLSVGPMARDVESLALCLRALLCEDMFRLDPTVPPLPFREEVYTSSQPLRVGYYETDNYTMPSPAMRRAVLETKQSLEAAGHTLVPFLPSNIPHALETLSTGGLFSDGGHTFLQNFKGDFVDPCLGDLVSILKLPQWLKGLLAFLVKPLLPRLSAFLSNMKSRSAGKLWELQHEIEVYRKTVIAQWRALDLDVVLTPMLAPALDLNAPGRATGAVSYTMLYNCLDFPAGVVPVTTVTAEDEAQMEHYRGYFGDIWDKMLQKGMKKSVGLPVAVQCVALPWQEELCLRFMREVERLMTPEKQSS
The series can be described thus: Inhibition of recombinant C-terminal His-tagged human FAAH expressed in sf21 cells using N-arachidonoyl-[14C]-ethanolamine as substrate assessed as reduction in [14C]ethanolamine production incubated for 30 mins by scintillation counting method. Summed up:
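Human recombinant FAAH (2 µg/sample) incubated in 50 mM Tris-HCl, pH 9.5, 37 °C, 30 min with N-arachidonoyl-[14C]-ethanolamine diluted with unlabelled AEA. [14C]-ethanolamine released was quantified by scintillation counting of the aqueous phase after extraction with 2 volumes CHCl3/MeOH 1:1. Values are means of three experiments.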

The subject of series [3] is Heart. As to the kind of experiment: Cardiotoxicity in Langendorff-perfused Sprague-Dawley rat heart assessed as atrioventricular conduction time at 0.1 uM by ECG analysis (reference value: 45.62 +/- 4.49 milliseconds). It is filed as toxicity, tissue-based.
In series [4] the test system is Heart. The series can be described thus: Cardiotoxicity in Langendorff-perfused Sprague-Dawley rat heart assessed as intraventricular conduction time at 0.01 uM by ECG analysis (reference value: 14.26 +/- 0.71 milliseconds). The series is classed as toxicity, tissue-based, Cardiac ventricle.
For the next series, the target named is T2, Monoglyceride lipase (Homo sapiens, UniProt Q99685).
T2 sequence (Q99685 whole entry): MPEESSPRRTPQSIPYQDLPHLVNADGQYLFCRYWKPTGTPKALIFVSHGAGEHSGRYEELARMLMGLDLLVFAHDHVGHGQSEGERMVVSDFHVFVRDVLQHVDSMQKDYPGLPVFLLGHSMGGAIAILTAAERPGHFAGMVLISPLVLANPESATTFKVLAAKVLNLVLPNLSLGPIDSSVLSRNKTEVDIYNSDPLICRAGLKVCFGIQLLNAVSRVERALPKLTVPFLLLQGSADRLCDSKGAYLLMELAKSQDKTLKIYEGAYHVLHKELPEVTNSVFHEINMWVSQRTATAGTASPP
As to the kind of experiment: Inhibition of recombinant C-terminal His6-tagged human MAGL expressed in Escherichia coli using 2-arachidonoyl-[3H]-glycerol as substrate preincubated for 10 mins followed by substrate addition measured after 20 mins by scintillation counting method. Summed up: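 Human recombinant MGL (10,000xg cytosolic fraction, 0.05 µg/sample) is pre-incubated with compound for 10 min. It is then incubated 20 min at 37 °C in 50 mM Tris-HCl pH 7.0 with 2-arachidonoyl-[3H]-glycerol diluted with unlabelled 2-AG. The mix is extracted with 2 vol CHCl3/MeOH 1:1, and [3H]-glycerol in the aqueous phase is counted by scintillation. Values are means of three experiments.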

For another series, the system named is Salmonella typhimurium. The series can be described thus: Mutagenicity in Salmonella typhimurium TA100 assessed as increase in number of colonies at 1 uM by Ames test. It is filed as toxicity, organism-based. The conditions noted are these: salmonella enterica subsp. enterica serovar typhimurium. (In the Ames test, an excess of revertant colonies over the control signals mutagenicity.)

For series [5], the target named is T3, Fatty-acid amide hydrolase 1 (Rattus norvegicus) (UniProt P97612).
T3 sequence (whole entry): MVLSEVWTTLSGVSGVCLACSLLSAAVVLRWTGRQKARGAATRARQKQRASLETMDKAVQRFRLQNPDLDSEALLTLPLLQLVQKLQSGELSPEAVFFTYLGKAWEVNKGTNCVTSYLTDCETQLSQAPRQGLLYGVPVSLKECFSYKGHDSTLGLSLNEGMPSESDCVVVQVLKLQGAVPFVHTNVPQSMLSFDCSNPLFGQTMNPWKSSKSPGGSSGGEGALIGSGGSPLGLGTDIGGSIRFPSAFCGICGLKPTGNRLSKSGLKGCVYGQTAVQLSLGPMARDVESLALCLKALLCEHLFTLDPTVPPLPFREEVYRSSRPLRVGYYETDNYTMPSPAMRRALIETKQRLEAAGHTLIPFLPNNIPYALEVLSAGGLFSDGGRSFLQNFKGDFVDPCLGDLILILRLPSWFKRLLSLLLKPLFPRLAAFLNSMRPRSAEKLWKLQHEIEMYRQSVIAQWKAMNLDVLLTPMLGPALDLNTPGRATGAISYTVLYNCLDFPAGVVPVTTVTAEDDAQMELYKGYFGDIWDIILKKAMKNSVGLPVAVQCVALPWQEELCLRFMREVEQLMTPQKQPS
As to the kind of experiment: Inhibition of FAAH in rat brain membranes up to 500 nM preincubated for 20 mins followed by fluorophosphonate-rhodamine addition measured after 30 mins by competitive affinity based proteomic profiling assay. The series is classed as cell membranes. To be noted: Membrane. Summed up: (§1)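 Rat brain membranes (1 mg/mL) preincubated with 1–1000 nM inhibitor or DMSO for 20 min at 37 °C. FP-rhodamine then added and incubated a further 30 min at 37 °C. Samples run on SDS-PAGE and serine hydrolase bands quantified by in-gel fluorescence.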

The target of series [6] is T4, Lysophosphatidylserine lipase ABHD12 (Rattus norvegicus) (UniProt Q6AYT7).
T4 sequence (whole entry): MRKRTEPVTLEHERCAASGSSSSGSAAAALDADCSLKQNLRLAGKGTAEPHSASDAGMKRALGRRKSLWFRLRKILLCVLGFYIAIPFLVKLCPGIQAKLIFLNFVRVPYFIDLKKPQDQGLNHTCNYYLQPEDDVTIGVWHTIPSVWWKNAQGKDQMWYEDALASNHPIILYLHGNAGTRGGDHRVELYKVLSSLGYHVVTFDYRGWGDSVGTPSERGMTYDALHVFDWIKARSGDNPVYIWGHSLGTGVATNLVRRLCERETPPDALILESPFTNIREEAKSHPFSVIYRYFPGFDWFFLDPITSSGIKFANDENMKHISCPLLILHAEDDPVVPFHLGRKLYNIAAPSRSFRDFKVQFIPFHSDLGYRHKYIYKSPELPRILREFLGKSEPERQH
As to the kind of experiment: Inhibition of ABHD12 in rat brain membranes up to 500 nM preincubated for 20 mins followed by fluorophosphonate-rhodamine addition measured after 30 mins by competitive affinity based proteomic profiling assay. It is filed as cell membranes. The conditions noted are these: Membrane. Summed up: as §1

Experimental findings from ChEMBL document CHEMBL3785023, “Development and Pharmacological Characterization of Selective Blockers of 2-Arachidonoyl Glycerol Degradation with Efficacy in Rodent Models of Multiple Sclerosis and Pain” (J Med Chem, 2016) are described below.

The source made the active and inactive calls. No cut-off for these calls is given here.

Consider `O=C1[C@H](c2ccc(F)cc2)[C@@H](c2ccc3c(c2)OCO3)N1C1CCN(C(=O)n2cncn2)CC1` (racemic) [listing 1 of 2 here], for which the Activity with Heart [1] is listed as 252.65 bpm; in the series with Salmonella typhimurium it was “Non-toxic”. Also, the IC50 (in general, the concentration at which inhibition is half-maximal) came out at 2.88 µM in series [2] and 0.196 µM on Monoglyceride lipase. Also, the values for the Time in the series with Heart [3] and in the series with Heart [4] were 46.18 ms and 13.5 ms, respectively.
Turning to `O=C1[C@H](c2ccc(F)cc2)[C@@H](c2ccc3c(c2)OCO3)N1C1CCN(C(=O)n2cncn2)CC1` (racemic) [listing 2 of 2 here], the inhibition entry in series [5] and in series [6] was “inactive” in each case.
